Measured values taken from ChEMBL document CHEMBL1781898, “Orally active achiral N-hydroxyformamide inhibitors of ADAM-TS4 (aggrecanase-1) and ADAM-TS5 (aggrecanase-2) for the treatment of osteoarthritis” (Bioorg Med Chem Lett, 2011).

Key:
[1] = Thermodynamic solubility of the compound in phosphate buffer at pH 7.4 after 24 hrs; type: physicochemical; conditions: read-out: Therm_solubility
[2] = Volume of distribution at steady state in dog at 1 mg/kg, iv and 1 mg/kg, po; type: ADME, organism-based, Canis lupus familiaris; conditions: in vivo, read-out: Vdss
[3] = Apparent permeability across apical to basolateral side in human Caco2 cells at 10 uM; type: ADME, cell-based; conditions: Caco-2
Interstitial collagenase = target: T1, Interstitial collagenase (Homo sapiens, UniProt P03956); experiment: Inhibition of recombinant human MMP-1 assessed as substrate cleavage after 20 hrs by fluorescence assay
T1 sequence (P03956 whole entry): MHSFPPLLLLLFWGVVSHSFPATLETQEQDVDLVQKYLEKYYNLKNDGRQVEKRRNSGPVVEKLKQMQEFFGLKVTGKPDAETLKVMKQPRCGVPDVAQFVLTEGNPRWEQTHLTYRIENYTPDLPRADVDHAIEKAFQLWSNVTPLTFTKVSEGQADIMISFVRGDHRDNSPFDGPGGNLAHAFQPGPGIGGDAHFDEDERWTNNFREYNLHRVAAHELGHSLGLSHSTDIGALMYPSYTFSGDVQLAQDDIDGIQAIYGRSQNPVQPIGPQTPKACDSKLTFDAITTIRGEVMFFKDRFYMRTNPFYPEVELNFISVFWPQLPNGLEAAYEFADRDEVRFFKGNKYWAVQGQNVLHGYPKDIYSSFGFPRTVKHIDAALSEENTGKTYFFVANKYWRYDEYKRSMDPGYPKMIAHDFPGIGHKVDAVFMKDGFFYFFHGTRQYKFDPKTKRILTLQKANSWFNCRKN
Summary of the method: (§1)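 Enzyme inhibition IC50s derived from at least six measurements, standard errors normally <5% within an assay; a standard compound run to keep assay-to-assay variability within twofold.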

[4] = Clearance in mouse; type: ADME, organism-based; conditions: in vivo
[5] = Oral bioavailability in mouse; type: ADME, organism-based; conditions: in vivo
[6] = Inhibition of aggrecanase activity in IL-1-stimulated human osteoarthritis cartilage explant assessed as inhibition of aggrecan degradation measuring ARGSVIL neo-peptide release
[7] = Half life in rat at 2 mg/kg, iv and 3 to 10 mg/kg, po; type: ADME, organism-based; conditions: in vivo
Cytochrome P450 3A4 = Cytochrome P450 3A4 (Homo sapiens, UniProt P08684); experiment: Inhibition of CYP3A4; type: ADME
Summary of the method: (§2)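 Inhibition of cytochrome P450 isoforms 1A2, 2C9, 2C19, 2D6 and 3A4, reported as pIC50.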

Cytochrome P450 1A2 = target: T2, Cytochrome P450 1A2 (Homo sapiens, UniProt P05177); experiment: Inhibition of CYP1A2; type: ADME; summary of the method: as §2
T2 sequence (P05177 whole entry): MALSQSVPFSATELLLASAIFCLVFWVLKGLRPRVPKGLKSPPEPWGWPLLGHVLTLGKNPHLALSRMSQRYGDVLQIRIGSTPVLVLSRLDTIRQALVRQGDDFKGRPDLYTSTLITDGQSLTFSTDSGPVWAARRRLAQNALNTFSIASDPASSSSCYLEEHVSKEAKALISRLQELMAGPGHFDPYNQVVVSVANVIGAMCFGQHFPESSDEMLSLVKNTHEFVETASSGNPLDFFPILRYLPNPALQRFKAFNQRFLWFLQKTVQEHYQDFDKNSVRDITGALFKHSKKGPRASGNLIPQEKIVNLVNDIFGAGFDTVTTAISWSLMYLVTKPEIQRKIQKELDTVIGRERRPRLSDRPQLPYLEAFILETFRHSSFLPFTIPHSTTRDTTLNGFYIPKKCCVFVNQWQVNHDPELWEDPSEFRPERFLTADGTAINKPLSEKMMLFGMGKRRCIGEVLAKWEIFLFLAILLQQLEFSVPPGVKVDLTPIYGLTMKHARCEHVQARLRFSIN

Cytochrome P450 2D6 = Cytochrome P450 2D6 (Homo sapiens, UniProt P10635); experiment: Inhibition of CYP2D6; type: ADME; summary of the method: as §2
[8] = Intrinsic clearance in human hepatocytes measured per million cells; type: ADME, cell-based, Liver, Hepatocyte
Summary of the method: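 Human hepatocyte metabolism; intrinsic clearance expressed as μL/min/10⁶ cells, reported as mean of six separate experiments.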

[9] = target: 72 kDa type IV collagenase (Homo sapiens, UniProt P08253); experiment: Inhibition of recombinant human MMP-2 assessed as substrate cleavage after 20 hrs by fluorescence assay; summary of the method: as §1
72 kDa type IV collagenase, sequence (P08253 whole entry): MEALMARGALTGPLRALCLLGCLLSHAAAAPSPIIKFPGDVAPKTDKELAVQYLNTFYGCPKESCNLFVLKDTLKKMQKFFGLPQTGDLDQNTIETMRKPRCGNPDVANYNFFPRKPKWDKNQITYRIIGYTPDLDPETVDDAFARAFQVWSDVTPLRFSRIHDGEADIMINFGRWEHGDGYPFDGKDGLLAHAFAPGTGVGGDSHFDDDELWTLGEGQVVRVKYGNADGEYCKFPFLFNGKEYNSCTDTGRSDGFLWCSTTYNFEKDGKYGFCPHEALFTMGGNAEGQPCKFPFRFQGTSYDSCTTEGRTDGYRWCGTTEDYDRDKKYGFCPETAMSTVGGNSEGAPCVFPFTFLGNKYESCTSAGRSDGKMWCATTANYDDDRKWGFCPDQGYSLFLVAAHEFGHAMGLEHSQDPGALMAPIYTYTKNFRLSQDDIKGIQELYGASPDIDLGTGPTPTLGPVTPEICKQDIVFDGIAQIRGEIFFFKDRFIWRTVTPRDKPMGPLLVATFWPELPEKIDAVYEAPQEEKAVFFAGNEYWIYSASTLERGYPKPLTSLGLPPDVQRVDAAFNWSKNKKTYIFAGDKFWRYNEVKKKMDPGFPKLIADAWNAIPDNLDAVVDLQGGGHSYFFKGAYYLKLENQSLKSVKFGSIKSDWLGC

Cytochrome P450 3A4, sequence (P08684 whole entry, canonical isoform): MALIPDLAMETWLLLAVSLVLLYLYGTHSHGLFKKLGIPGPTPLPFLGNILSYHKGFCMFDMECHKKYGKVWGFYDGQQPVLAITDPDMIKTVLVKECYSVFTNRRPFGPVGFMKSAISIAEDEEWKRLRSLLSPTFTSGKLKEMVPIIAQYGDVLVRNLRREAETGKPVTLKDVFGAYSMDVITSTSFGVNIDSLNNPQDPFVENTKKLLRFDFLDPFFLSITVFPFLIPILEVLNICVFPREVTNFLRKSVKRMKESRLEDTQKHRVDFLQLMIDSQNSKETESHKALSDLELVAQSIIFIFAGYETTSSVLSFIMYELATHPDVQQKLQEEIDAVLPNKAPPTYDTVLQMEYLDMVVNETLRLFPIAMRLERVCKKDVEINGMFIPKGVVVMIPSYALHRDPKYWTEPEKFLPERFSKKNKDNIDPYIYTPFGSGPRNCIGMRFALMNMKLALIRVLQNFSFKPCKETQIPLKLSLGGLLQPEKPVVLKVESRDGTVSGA
Cytochrome P450 2D6, sequence (P10635 whole entry): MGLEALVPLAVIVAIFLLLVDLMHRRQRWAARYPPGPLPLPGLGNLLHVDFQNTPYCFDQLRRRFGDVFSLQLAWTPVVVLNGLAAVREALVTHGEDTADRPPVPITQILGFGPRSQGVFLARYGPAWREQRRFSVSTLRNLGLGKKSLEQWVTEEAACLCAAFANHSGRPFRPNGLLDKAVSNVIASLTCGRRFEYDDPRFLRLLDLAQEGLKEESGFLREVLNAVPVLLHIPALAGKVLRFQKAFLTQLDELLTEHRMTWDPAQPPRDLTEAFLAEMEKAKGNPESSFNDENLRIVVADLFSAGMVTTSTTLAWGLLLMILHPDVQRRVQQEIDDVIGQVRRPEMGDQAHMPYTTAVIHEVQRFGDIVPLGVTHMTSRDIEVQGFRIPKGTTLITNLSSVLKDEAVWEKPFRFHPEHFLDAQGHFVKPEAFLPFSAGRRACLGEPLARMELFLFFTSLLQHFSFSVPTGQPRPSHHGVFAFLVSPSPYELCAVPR

Cc1noc(C)c1CCC1CCN(S(=O)(=O)CC2(N(O)C=O)CCOCC2)CC1
solubility thermodynamic at 24 h [1]: > 1000 µM
Vd [2]: 10.9 L/kg
Papp A→B at 10 µM [3]: 8.3 ×10⁻⁶ cm/s
IC50 (Interstitial collagenase): > 10 µM
clearance [4]: 30 mL/min/kg
bioavailability [5]: 54%
IC50 [6]: 0.12 µM
half-life [7]: 8.9 h
inhibition (INH) (Cytochrome P450 3A4): Not Active
inhibition (INH) (Cytochrome P450 1A2): Not Active
inhibition (INH) (Cytochrome P450 2D6): Not Active
hepatocyte CLint [8]: < 2 µL/min/1e6 cells
IC50 [9]: > 23 µM
